In brackets after ≈: the same amount, converted by molar mass.
Key:
Leishmania aethiopica [1] = assay: Antileishmanial activity against promastigote stage of Leishmania aethiopica after 24 hrs by alamar blue staining-based […]; assay type: functional, organism-based
Procedure, shortened: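 L. aethiopica promastigotes, 3 × 10^6 per well, given compounds from DMSO stocks in three-fold dilutions at 10 to 0.04 µg/ml (final DMSO ≤0.1%), in duplicate, at room temperature (21 ± 1 °C). Alamar blue (resazurin) was added after 24 h and absorbance read 48 h later at 540 and 630 nm. Negative control was parasites, medium and DMSO.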

Leishmania aethiopica [2] = assay: Antileishmanial activity against amastigote stage of Leishmania aethiopica after 72 hrs by resazurin staining-based fluorescence assay; assay type: functional, organism-based
Procedure, shortened: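 Axenic L. aethiopica amastigotes (50 µl of 2 × 10^7 cells/ml) exposed to serial dilutions at final 0.04–10 µg/ml for 72 h at 31 °C, humidified, 5% CO₂. Resazurin was added at 68 h and fluorescence read at 72 h (ex 530/em 590 nm). EC50 from sigmoidal dose–response fits, mean ± SD of triplicate experiments run in duplicate. Controls were medium alone and 1% DMSO.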

Plasmodium berghei [3] = assay: Antimalarial activity against Plasmodium berghei str. ANKA infected in Swiss albino mouse assessed as supression of parasitemia at 0.048 mmol/kg/day, po qd for 3 days by microscopic analysis relative to control; assay type: functional
Procedure, shortened: (§1)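 Four-day suppressive test. Mice were infected iv on day 0 with 0.2 ml of 2 × 10^7 P. berghei ANKA-parasitized erythrocytes from a donor mouse, diluted in saline. From 2 h post-infection they were dosed orally at 0.048 mmol/kg/day for days 0–3, five mice per group. The vehicle was 7% Tween and 3% ethanol in water. On day 4, Giemsa smears were scored over 5 fields of about 100 RBC each. Suppression was calculated relative to the vehicle group, taken as 100%.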

Plasmodium berghei [4] = assay: Antimalarial activity against Plasmodium berghei str. ANKA infected in Swiss albino mouse assessed as parasitemia at 0.048 mmol/kg/day, po qd […] by microscopic analysis relative to control; assay type: functional; procedure, shortened: as §1
Mus musculus [5] = assay: Toxicity in mouse up to 100 mg/kg administered via parenteral route; assay type: organism-based; set-up: dose 100 mg/kg; conditions: in vivo
Procedure, shortened: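 Groups of six mice received intraperitoneal doses of 10, 25, 50, 75 and 100 mg/kg, with propylene glycol as the vehicle control.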

Mus musculus [6] = assay: Toxicity in mouse assessed as death at 25 to 300 mg/kg, po measured for 3 days; assay type: organism-based; set-up: dose 25-300 mg/kg, route oral; conditions: in vivo, 72 h
Procedure, shortened: (§2)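 Male mice (26-32 g), six per group, fasted overnight and weighed. Compounds given orally as suspension in 1% gum acacia at 25, 50, 100, 200 and 300 mg/kg/day; vehicle control at up to 1 ml/100 g. Mortality recorded after 24 h; weight and deaths followed over 3 days post-dosing.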

[7] = Toxicity in po dosed mouse; assay type: organism-based; conditions: in vivo; procedure, shortened: as §2
Mus musculus [8] = assay: Toxicity in mouse assessed as change in weight at 25 to 300 mg/kg, po measured for 3 days; assay type: organism-based; set-up: dose 25-300 mg/kg, route oral; conditions: in vivo, 72 h; procedure, shortened: as §2
Plasmodium berghei [9] = assay: Antimalarial activity against Plasmodium berghei str. ANKA infected in Swiss albino mouse assessed as survival at 0.048 mmol/kg/day, po qd for 3 days by microscopic analysis relative to control; assay type: functional
Procedure, shortened: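 P. berghei ANKA infected mice, 4-day suppressive test. Day 0: 0.2 ml of 2 x 10^7 parasitized erythrocytes given i.v. (donor blood, 20-30% parasitemia, diluted in saline). Oral dosing at 0.048 mmol/kg/day from 2 h post-infection, then days 1-3 at 24 h intervals. Vehicle 7% Tween, 3% ethanol in water. Five mice/group. Survival time recorded per mouse; mean compared with vehicle group.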

Plasmodium falciparum = assay: Antiplasmodial activity against chloroquine-resistant Plasmodium falciparum RKL9 infected in human RBC assessed as effect on schizont maturation after 24 hrs by Geimsa staining-based assay; assay type: functional, organism-based; conditions: RKL9, 24 h
Procedure, shortened: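 P. falciparum RKL9 in continuous culture in human B(+) RBC, parasitemia adjusted to 1-1.5%, RPMI 1640 with 10% AB(+) serum. Two-fold serial dilutions, compounds in ethanol (final ≤0.5%), 24 h at 37 °C, duplicate wells. Schizonts per 100 asexual parasites counted on Giemsa smears; % schizont maturation inhibition = (1 − Nt/Nc) × 100.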

| Structure (SMILES) | IC50 (Leishmania aethiopica [1]) [µg/mL] | IC50 (Leishmania aethiopica [2]) [µg/mL] | Activity (Plasmodium berghei [3]) [%] | Activity (Plasmodium berghei [4]) [%] | Activity (Mus musculus [5]) | Activity (Mus musculus [6]) | MTD [7] [mg/kg] | Activity (Mus musculus [8]) | Survival (Plasmodium berghei [9]) [days] | IC50 (Plasmodium falciparum) [nM] |
| --- | --- | --- | --- | --- | --- | --- | --- | --- | --- | --- |
| Cc1ccc(-n2cc(/C=N/NC(=S)Nc3ccccc3)c(-c3ccc([N+](=O)[O-])cc3)n2)cc1 | 0.0241 (≈ 0.0528 µM) | 0.23 (≈ 0.504 µM) | 94.19 | 5 | Non-toxic | Non-toxic | 300 | Non-toxic | 14 | 37.8 |
| Cc1ccc(-c2nn(-c3ccc(C)cc3)cc2/C=C/C(=O)c2ccccc2)cc1 | 4 (≈ 10.6 µM) | 2.88 (≈ 7.61 µM) | 69.77 | 26 |  |  |  |  | 11.6 |  |
| CC(=O)N(C1=NN(C(C)=O)C(c2cn(-c3ccc(C)cc3)nc2-c2ccc([N+](=O)[O-])cc2)S1)c1ccccc1 (stereo not given) | 0.846 (≈ 1.57 µM) | 1.21 (≈ 2.24 µM) | 79.07 | 18 |  |  |  |  | 10.4 |  |
| CCC(=O)N1N=C(c2ccccc2)CC1c1cn(-c2ccc(Br)cc2)nc1-c1ccc([N+](=O)[O-])cc1 (stereo not given) | 2.12 (≈ 3.9 µM) | 1.83 (≈ 3.36 µM) | 60.47 | 34 |  |  |  |  | 6.82 |  |
| O=[N+]([O-])c1ccc(-c2nn(-c3ccc(Br)cc3)cc2/C=N/N=c2/scc(-c3ccc(Br)cc3)n2-c2ccccc2)cc1 | 2.9 (≈ 4.14 µM) | 1.07 (≈ 1.53 µM) | 67.44 | 28 |  |  |  |  | 12.26 |  |
| CC(=O)N1N=C(c2ccccc2)CC1c1cn(-c2ccc(C)cc2)nc1-c1ccc(C)cc1 (stereo not given) | 3.05 (≈ 7.01 µM) | 2.31 (≈ 5.32 µM) | 79.07 | 18 |  |  |  |  | 10.08 |  |
| Cc1ccc(-n2cc(/C=N/N=c3/scc(-c4ccc(Br)cc4)n3-c3ccccc3)c(-c3ccc([N+](=O)[O-])cc3)n2)cc1 | 3.11 (≈ 4.9 µM) | 1.78 (≈ 2.8 µM) | 74.42 | 22 |  |  |  |  | 12.12 |  |
| CC(=O)N(C1=NN(C(C)=O)C(c2cn(-c3ccc(C)cc3)nc2-c2ccc(C)cc2)S1)c1ccccc1 (stereo not given) | 0.862 (≈ 1.69 µM) | 0.82 (≈ 1.61 µM) | 83.72 | 14 |  |  |  |  | 12.22 |  |
| Cc1ccc(-c2nn(-c3ccc(C)cc3)cc2C=O)cc1 | 4.06 (≈ 14.7 µM) | 1.97 (≈ 7.13 µM) | 61.62 | 33 |  |  |  |  | 8.62 |  |
| Cc1ccc(-c2nn(-c3ccc(Br)cc3)cc2/C=N/N=C2/SCC(=O)N2c2ccccc2)cc1 | 0.0341 (≈ 0.0643 µM) | 0.32 (≈ 0.603 µM) | 95.35 | 4 | Non-toxic | Non-toxic | 300 | Non-toxic | 16.86 | 36.4 |
| CC(=O)N1N=C(c2ccccc2)CC1c1cn(-c2ccc(Br)cc2)nc1-c1ccc(C)cc1 (stereo not given) | 3.02 (≈ 6.05 µM) | 2.77 (≈ 5.55 µM) | 96.51 | 3 | Non-toxic | Non-toxic | 300 | Non-toxic | 16.4 | 36.8 |
| Cc1ccc(-c2nn(-c3ccc(Br)cc3)cc2/C=N/N=c2/scc(-c3ccc(Br)cc3)n2-c2ccccc2)cc1 | 4.06 (≈ 6.07 µM) | 2.21 (≈ 3.3 µM) | 83.72 | 14 |  |  |  |  | 11.22 |  |
| Cc1ccc(-c2nn(-c3ccc(C)cc3)cc2/C=N/N=c2/scc(-c3ccc(Br)cc3)n2-c2ccccc2)cc1 | 0.0311 (≈ 0.0514 µM) | 0.3 (≈ 0.496 µM) | 97.67 | 2 | Non-toxic | Non-toxic | 300 | Non-toxic | 16.84 | 41.8 |
| Cc1ccc(-c2nn(-c3ccc(C)cc3)cc2/C=N/NC(=S)Nc2ccccc2)cc1 | 3.01 (≈ 7.08 µM) | 2.26 (≈ 5.31 µM) | 60.47 | 34 |  |  |  |  | 9.23 |  |
| Cc1ccc(-n2cc(C=O)c(-c3ccc([N+](=O)[O-])cc3)n2)cc1 | 3.64 (≈ 11.9 µM) | 1.56 (≈ 5.08 µM) | 62.79 | 32 |  |  |  |  | 7.28 |  |

From ChEMBL document CHEMBL3414483, “New heterocyclic hybrids of pyrazole and its bioisosteres: design, synthesis and biological evaluation as dual acting antimalarial-antileishmanial agents” (Eur J Med Chem, 2015)
